# KCNK9 block = human KCNK9 channel inhibition; Q9NPC2; hit rate 1.2% among 310,000; HEK293 KCNK9, FluxOR thallium flux fluorescence; stronger effect = lower value; B-score at 10 µM; AID 488922;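 active = ratio B-score over 3 SD below the library mean, with starting fluorescence within 5 SD of its mean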;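 also: negative B-score means less thallium flux so channel inhibition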
# Target sequence (Q9NPC2 whole entry, looked up): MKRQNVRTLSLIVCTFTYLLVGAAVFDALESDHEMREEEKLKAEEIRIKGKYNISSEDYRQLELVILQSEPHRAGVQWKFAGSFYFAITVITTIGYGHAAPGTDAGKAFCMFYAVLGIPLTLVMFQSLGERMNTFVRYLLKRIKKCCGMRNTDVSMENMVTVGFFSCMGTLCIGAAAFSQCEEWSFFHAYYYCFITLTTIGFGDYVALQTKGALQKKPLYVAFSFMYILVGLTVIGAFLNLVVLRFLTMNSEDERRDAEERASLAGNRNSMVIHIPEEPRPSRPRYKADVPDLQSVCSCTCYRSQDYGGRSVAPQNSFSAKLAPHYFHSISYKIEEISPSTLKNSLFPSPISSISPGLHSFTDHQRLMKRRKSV
# hERG rescue = hERG (human) protection from proarrhythmic block; activation (rescue from dofetilide block), less the hit threshold, % at 10 µM; hit rate 0.51% among 310,000; CHO-hERG, FluxOR thallium flux, dofetilide IC70 present; AID 1511;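 active = activation above the mean of controls blocked by dofetilide plus 5 SD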;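 also: thallium influx through hERG after potassium depolarization seen as dye fluorescence rise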
# KCNQ1 inh = inhibitors of human KCNQ1 potassium channel; CHO-K1 KCNQ1, FluxOR thallium flux fluorescence; stronger effect = higher value; B-score at 10 µM; hit rate 1.3% among 310,000; AID 2642;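 active = compounds whose thallium flux B-score, printed positive for inhibition, exceeds three library SD while starting fluorescence stays within three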;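 also: channel opened by potassium depolarization with thallium stimulus after 20 min compound exposure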
# Kir21 block = inhibitors of mouse Kir2.1 inward-rectifier potassium channel; P35561; HEK293-Kir2.1, FluxOR thallium flux fluorescence; stronger effect = lower value; B-score at 10 µM; hit rate 0.85% among 310,000; AID 1672;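 active = fluorescence ratio B-score at or below minus 3 SD of library scores, with starting-brightness B-score within 2 SD, cut at about -4.2 in these data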;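 also: channel flux triggered by added potassium and thallium sulfate stimulus; B-score of peak minus minimum fluorescence over baseline after thallium stimulus; more negative B-score means stronger Kir2.1 block with less thallium influx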
# KCNK3 inh = human KCNK3 channel inhibition, primary screen; CHO-KCNK3 thallium flux, FluxOR fluorescence; stronger effect = lower value; hit rate 0.84% among 340,000; B-score at 10 µM;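 active = B-score under library mean minus 4 SD, starting fluorescence ratio at most library mean plus 5 SD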;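 also: more negative B-score means stronger inhibition of thallium flux through KCNK3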
# KCNQ1 act = potentiates or activates the human KCNQ1 potassium channel | P51787 | CHO-K1 KCNQ1, thallium flux FluxOR fluorescence; stronger effect = higher value | B-score at 10 µM | hit rate 0.35% among 310,000 | AID 2648;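 active = fluorescence ratio B-score, a plate-corrected score, at least three library SD, with initial intensity B-score within 5 SD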
#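 Test system: CHO-K1 cells stably expressing KCNQ1 / Medium: assay buffer / Also added: depolarizing K+/Tl+ stimulus, K2SO4 and Tl2SO4 each 12.5 mM in 5x stock / Incubation: 90 min dye loading and 20 min compound exposure, both at room temperature / Signal: thallium influx via FluxOR fluorescence, kinetic imaging / Evaluation: B score of baseline-normalized fluorescence ratio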
# KCNK9 block conf = human KCNK9 inhibitor confirmation; inhibition, % at 10 µM; shares compounds with KCNK9 block; HEK293 KCNK9 cells, FluxOR thallium flux fluorescence; hit rate 43% among 4,900;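 active = thallium signal inhibited by more than 5 SD of the compound-free buffer control wells, on both duplicate plates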;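 also: 0% = assay buffer control wells without compound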
# Kir2-1 spec = selectivity of KCNK9 modulators against mouse Kir2.1; shares compounds with KCNK9 block; Kir2.1 cells, FluxOR thallium flux fluorescence; inhibition, % at 10 µM; hit rate 4% among 4,900;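 active = thallium signal drop more than 5 SD beyond the mean of the no-compound control wells, seen in both duplicate plates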;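 also: signal is fluorescence rise after thallium addition divided by baseline fluorescence; plate controls were assay buffer only for no effect and full block by chlorpromazine control for full effect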
# KCNK9 uninduced = second counter-screen for KCNK9 modulators: effect in non-induced cells; AID 492997; inhibition, % at 10 µM; non-induced KCNK9-HEK293, FluxOR thallium flux; hit rate 40% among 4,900; shares compounds with KCNK9 block;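 active = thallium signal drop beyond 5 SD of the untreated control mean, on both duplicate plates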;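 also: plate controls were buffer only IC0 wells for no effect and SID17386958 at its maximal inhibitory level for full effect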
# KCNK3 confirm = human KCNK3 channel inhibition, confirmation assay. shares compounds with KCNK3 inh. AID 651638. ratio percent of control, % at 10 µM. CHO-KCNK3 thallium flux, FluxOR fluorescence; 0% buffer, 100% carvedilol maximal block. hit rate 99% among 2,400;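 active = ratio percent of control, averaged over triplicates, above buffer control mean plus 5 SD, cut at about 64% in these data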;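 also: ratio is the fluorescence rise from min to max over baseline after thallium stimulus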
# KCNK3 noninduced = counter-screen for KCNK3 inhibitors: effect in non-induced cells; non-induced KCNK3 parental cells, FluxOR thallium flux; stronger effect = lower value; hit rate 40% among 2,400; thallium flux ratio (lower = more inhibition) at 10 µM; shares compounds with KCNK3 inh;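 active = thallium flux ratio, averaged over three wells, more than 5 SD below the buffer control mean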;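 also: host cells are CHO cells without KCNK3 induction; ratio is peak minus trough fluorescence over baseline then normalized to buffer controls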
# Numbers without * were called inactive; i = inactive; · = no result shown. Only some compounds are listed: those with a hit (about 3.7% of all), similar ones and a draw of the others.
SMILES,KCNK9 block,hERG rescue,KCNQ1 inh,Kir21 block,KCNK3 inh,KCNQ1 act,KCNK9 block conf,Kir2-1 spec,KCNK9 uninduced,KCNK3 confirm,KCNK3 noninduced
C=CCN1C(=O)c2ccccc2NC1c1ccc(Br)s1 (centres undefined),-9.19*,-12.8,i,-3.75,i,i,37.5%*,i,30.0%*,107.0*,i
Fc1ccc(C(c2nnnn2CCc2ccccc2)N2CCCc3ccccc32)cc1 (centres undefined),-8.29*,-5.5,i,-0.01,-9.11*,i,34.5%*,i,36.0%*,92.7*,0.143*
Cc1ccc(/C(C#N)=C\c2ccc(N3CCOCC3)o2)cc1,-12.2*,-16.2,9*,-0.68,-15.4*,i,57.0%*,i,84.5%*,167.7*,0.0443*
CCOC(=O)c1c(NC(=O)C(C)Sc2nnc(C)c(=O)[nH]2)sc2c1CCCC2 (centres undefined),i,-10.5,i,-0.57,i,i,·,·,·,·,·
O=C1c2ccccc2C(Nc2ccc3c(c2)OCCO3)N1c1ccccn1 (centres undefined),-15.4*,-10.1,i,2.48,-9.55*,i,52.5%*,i,47.0%*,102.7*,i
CCn1c(SCc2ccc(Cl)cc2Cl)nc2nc3c(cc2c1=O)CCCC3,i,-12.7,i,0.32,i,i,i,i,i,·,·
Cc1nn(-c2ccccc2)c(Cl)c1/C=N/NC(=O)c1ccccc1F,-14.4*,-25.9,i,0.6,-11.1*,i,57.0%*,i,23.5%*,101.0*,i
CCCCN1C(=O)C(=O)c2cc(Cl)ccc21,·,·,·,·,i,·,·,·,·,·,·
Cc1ccc(/C=C/C(=O)OC(C)C(=O)NC2CCCCC2C)o1 (centres undefined),i,-17.6,i,-0.23,i,i,·,·,·,·,·
Cc1ccc2sc(N(CCN(C)C)C(=O)c3ccc4ccccc4c3)nc2c1C,i,-11.8,i,0.72,i,i,i,i,i,·,·
CCn1cc(Cl)c(C(=O)Nc2cccc(C(F)(F)F)c2)n1,-8.46*,-12.7,i,-0.32,i,i,42.5%*,i,33.5%*,108.3*,i
N#CCSc1ccc(-c2nc3ccccc3[nH]2)cn1,i,-19.5,i,-0.28,i,i,·,·,·,·,·
Cc1cc(C(=O)N/N=C/c2ccc(-c3cccc(Br)c3)o2)n[nH]1,-17.1*,-14.4,i,0.55,-11.1*,i,44.0%*,i,i,87.3*,i
CN(C)c1ccc2nc3ccc(=[N+](C)C)cc-3sc2c1,i,-1.8,i,0.18,i,i,·,·,·,·,·
CC1=NOC(=O)/C1=C\c1ccc(-c2cccc(Cl)c2)o1,i,-11.9,i,-1.26,i,i,i,i,i,·,·
COc1nc(N2CCCCCC2)nc(N2CCCCCC2)n1,-10.9*,-12.4,i,-0.94,i,i,i,i,53.5%*,99.0*,i
Cc1nn(Cc2ccc(C(=O)Nc3nc4c(C)cccc4s3)o2)c(C)c1Br,-13.5*,-2.4,i,-0.1,-9.92*,i,43.5%*,i,i,87.7*,i
COc1ccccc1C(c1nnnn1C(C)(C)C)N1CCN(Cc2ccncc2)CC1 (centres undefined),-18.9*,-8.2,i,1.93,-9.22*,i,76.5%*,i,33.5%*,115.7*,i

# Screening data (PubChem BioAssay)
